Measurements reported in ChEMBL document CHEMBL1137283, “Synthesis and biological evaluation of heterocycle containing adamantane 11beta-HSD1 inhibitors” (Bioorg Med Chem Lett, 2006).

Legend:
[1] = biological target: 11-beta-hydroxysteroid dehydrogenase 1 (Mus musculus, UniProt P50172); assay: Inhibition of mouse 11beta-HSD1 expressed in Escherichia coli
In short: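 Reductase-direction SPA. Total cortisone was 175 nM, including 75 nM ³H-cortisone, with NADPH cofactor in 50 mM Tris–HCl pH 7.2 and 1 mM EDTA. An NADPH regeneration system (1 mM G-6-P, 1 U/mL G-6-PDH) was included. Final enzyme was 0.015 mg/mL, keeping substrate consumption below 25%. The reaction ran 30 min at room temperature. ³H-cortisol was captured by anti-cortisol mAb and anti-mouse SPA beads, then scintillation-counted. IC50 came from % inhibition versus an uninhibited control, as the mean of two experiments.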

[2] = Stability in mouse liver microsomes after 30 min; assay type: ADME, Microsome; conditions: read-out: Stability
In short: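 Compounds were incubated 30 min with mouse liver microsomes; the result is expressed as % parent remaining.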

[3] = biological target: T1, 11-beta-hydroxysteroid dehydrogenase type 2 (Homo sapiens, UniProt P80365); assay: Inhibition of human 11beta-HSD2
T1 sequence (P80365 whole entry): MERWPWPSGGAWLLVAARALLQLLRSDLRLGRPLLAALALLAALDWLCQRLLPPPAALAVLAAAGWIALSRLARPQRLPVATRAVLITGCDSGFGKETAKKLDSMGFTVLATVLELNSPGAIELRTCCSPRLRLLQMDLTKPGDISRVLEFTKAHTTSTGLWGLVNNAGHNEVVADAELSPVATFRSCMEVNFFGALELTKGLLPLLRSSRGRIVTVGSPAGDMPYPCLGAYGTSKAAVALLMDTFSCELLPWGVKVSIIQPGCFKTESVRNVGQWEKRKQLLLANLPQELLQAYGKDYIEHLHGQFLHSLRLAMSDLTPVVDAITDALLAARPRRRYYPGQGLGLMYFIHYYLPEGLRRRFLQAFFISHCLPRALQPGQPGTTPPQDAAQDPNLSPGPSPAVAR

[4] = biological target: T2, 11-beta-hydroxysteroid dehydrogenase 1 (Homo sapiens, UniProt P28845); assay: Inhibition of human 11beta-HSD1 expressed in Escherichia coli
[5] = biological target: T3, 11-beta-hydroxysteroid dehydrogenase type 2 (Mus musculus, UniProt P51661); assay: Inhibition of mouse 11beta-HSD2
T3 sequence (P51661 whole entry): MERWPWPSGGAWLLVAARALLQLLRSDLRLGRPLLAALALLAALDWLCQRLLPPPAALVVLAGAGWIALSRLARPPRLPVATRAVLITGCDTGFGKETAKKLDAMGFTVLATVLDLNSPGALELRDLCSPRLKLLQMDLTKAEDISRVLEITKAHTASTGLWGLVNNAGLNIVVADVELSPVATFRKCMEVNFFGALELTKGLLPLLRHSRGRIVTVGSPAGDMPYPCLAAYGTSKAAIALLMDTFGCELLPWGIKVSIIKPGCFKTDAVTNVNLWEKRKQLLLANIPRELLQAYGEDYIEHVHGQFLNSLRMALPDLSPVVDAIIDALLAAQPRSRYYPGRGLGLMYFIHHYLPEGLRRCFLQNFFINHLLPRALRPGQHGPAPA

[6] = biological target: T2, 11-beta-hydroxysteroid dehydrogenase 1; assay: Inhibition of human 11beta-HSD1 expressed in HEK293 cells; assay type: cell-based
[7] = Plasma clearance in mouse at 10 mg/kg; assay type: ADME, organism-based; design: dose 10 mg/kg
In short: (§1)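 Mouse PK: single 10 mg/kg doses given intravenously and orally; the parameters were calculated from these dosings.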

[8] = biological target: 11-beta-hydroxysteroid dehydrogenase 1 (Mus musculus) (UniProt P50172); assay: Inhibition of DIO mouse adipose tissue 11beta-HSD1 at 30 mg/kg 7 hrs post dose; assay type: organism-based; design: dose 30 mg/kg
In short: (§2)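 DIO mice received one oral 30 mpk dose in 1% Tween 80 / 0.2% hydroxypropyl methylcellulose, 3 mice per point. Liver, epididymal fat and brain were excised at 7 or 16 h, weighed, minced in about 5 volumes PBS and given cortisone at 10 final. Incubation was at 37 °C, 5% CO₂: liver 20 min, fat and brain 3 h. Cortisol was read by LC-MS; % inhibition is versus the vehicle group.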

[9] = Half life in mouse plasma at 10 mg/kg; assay type: ADME, organism-based; design: dose 10 mg/kg; in short: as §1
[10] = biological target: 11-beta-hydroxysteroid dehydrogenase 1 (Mus musculus) (UniProt P50172); assay: Inhibition of DIO mouse adipose tissue 11beta-HSD1 at 30 mg/kg 16 hrs post dose; assay type: organism-based; design: dose 30 mg/kg; in short: as §2
[11] = Bioavailability in mouse plasma at 10 mg/kg; assay type: ADME, organism-based; in short: as §1
[12] = biological target: 11-beta-hydroxysteroid dehydrogenase 1 (Mus musculus) (UniProt P50172); assay: Inhibition of DIO mouse liver 11beta-HSD1 at 30 mg/kg 16 hrs post dose; assay type: organism-based; design: dose 30 mg/kg; in short: as §2
[13] = biological target: 11-beta-hydroxysteroid dehydrogenase 1 (Mus musculus) (UniProt P50172); assay: Inhibition of DIO mouse liver 11beta-HSD1 at 30 mg/kg 7 hrs post dose; assay type: organism-based; design: dose 30 mg/kg; in short: as §2
[14] = biological target: 11-beta-hydroxysteroid dehydrogenase 1 (Mus musculus) (UniProt P50172); assay: Inhibition of DIO mouse brain 11beta-HSD1 at 30 mg/kg 16 hrs post dose; assay type: organism-based; design: dose 30 mg/kg; in short: as §2
[15] = biological target: 11-beta-hydroxysteroid dehydrogenase 1 (Mus musculus) (UniProt P50172); assay: Inhibition of DIO mouse brain 11beta-HSD1 at 30 mg/kg 7 hrs post dose; assay type: organism-based; design: dose 30 mg/kg; in short: as §2

Chain of 11-beta-hydroxysteroid dehydrogenase 1 (Mus musculus, UniProt P50172) (P50172 whole entry): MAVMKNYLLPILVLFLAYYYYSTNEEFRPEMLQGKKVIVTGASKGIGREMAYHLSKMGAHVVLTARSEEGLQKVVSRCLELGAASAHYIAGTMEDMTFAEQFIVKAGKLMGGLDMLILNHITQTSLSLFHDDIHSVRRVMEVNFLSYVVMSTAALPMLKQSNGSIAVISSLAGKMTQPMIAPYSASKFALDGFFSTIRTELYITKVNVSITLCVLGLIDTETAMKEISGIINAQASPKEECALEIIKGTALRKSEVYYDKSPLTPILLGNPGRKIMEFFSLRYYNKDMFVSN
Chain of 11-beta-hydroxysteroid dehydrogenase 1 (Mus musculus) (P50172 whole entry, looked up): as the sequence (P50172 whole entry) above
T2 sequence (P28845 whole entry): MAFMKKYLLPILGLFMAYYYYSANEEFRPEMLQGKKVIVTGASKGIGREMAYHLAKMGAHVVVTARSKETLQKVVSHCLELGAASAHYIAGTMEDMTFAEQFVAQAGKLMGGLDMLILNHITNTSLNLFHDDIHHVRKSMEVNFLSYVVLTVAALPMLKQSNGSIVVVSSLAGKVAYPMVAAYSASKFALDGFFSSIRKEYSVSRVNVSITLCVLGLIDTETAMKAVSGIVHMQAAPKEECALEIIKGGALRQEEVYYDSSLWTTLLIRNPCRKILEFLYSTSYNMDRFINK

Row | SMILES | IC50 [1] | remaining at 0.5 h [2] | IC50 [3] | IC50 [4] | IC50 [5] | IC50 [6] | clearance [7] | inhibition [8] | half-life [9] | inhibition [10] | bioavailability [11] | inhibition [12] | inhibition [13] | inhibition [14] | inhibition [15]
1 | CC(C)(Oc1ccc(-n2cccn2)cn1)C(=O)N[C@H]1C2C[C@@H]3C[C@H]1C[C@@](CC(N)=O)(C2)C3 | 11 nM | 83% | > 100000 nM | 5 nM | > 100000 nM | 38 nM |  |  |  |  |  |  |  |  | 
2 | CNc1ccc(C(C)(C)C(=O)N[C@H]2C3C[C@@H]4C[C@H]2C[C@@](CC(N)=O)(C3)C4)cn1 | 310 nM | 83% | > 100000 nM | 29 nM | > 100000 nM | 246 nM |  |  |  |  |  |  |  |  | 
3 | CC(C)(Oc1ccc(Cl)cc1)C(=O)N[C@H]1C2C[C@@H]3C[C@H]1C[C@@](CC(=O)O)(C2)C3 | 92 nM | 94% |  |  | 20700 nM |  | 3.33 mL/min/kg | 70% | 2 h | 35% | 96.1% | 0% | 40% |  | 
4 | CN1CCN(c2ccc(OC(C)(C)C(=O)N[C@H]3C4C[C@@H]5C[C@H]3C[C@@](CC(N)=O)(C4)C5)nc2)CC1 | 519 nM |  | > 100000 nM | 185 nM | > 100000 nM | > 10000 nM |  |  |  |  |  |  |  |  | 
5 | CC(C)(Oc1ccc(N2CCOCC2)cn1)C(=O)N[C@H]1C2C[C@@H]3C[C@H]1C[C@@](CC(N)=O)(C2)C3 | 51 nM | 89% | > 100000 nM | 44 nM | > 100000 nM | 444 nM |  |  |  |  |  |  |  |  | 
6 | CC(C)(Oc1ccc(Cl)cc1)C(=O)N[C@H]1C2C[C@@H]3C[C@H]1C[C@@](CCC(=O)O)(C2)C3 | 74 nM | 78% |  |  | 28000 nM |  | 13.3 mL/min/kg | 50% | 2.6 h | 23% | 86.3% | 93% | 99% | 18% | 67%
7 | CC(C)(C(=O)N[C@H]1C2C[C@@H]3C[C@H]1C[C@@](CC(N)=O)(C2)C3)c1ccc(C#N)cn1 | 65 nM | 100% | > 100000 nM | 14 nM | 15000 nM | 165 nM |  |  |  |  |  |  |  |  | 
8 | CC(C)(Oc1ccc(Cl)cc1)C(=O)N[C@H]1C2C[C@@H]3C[C@H]1C[C@@](Cc1nnn[nH]1)(C2)C3 | 87 nM | 79% | > 100000 nM | 41 nM | 7000 nM | 119 nM | 20 mL/min/kg | 17% | 2.3 h | 20% | 39.7% | 37% | 62% | 9% | 11%
9 | CC(C)(Oc1ccc(Br)cn1)C(=O)N[C@H]1C2C[C@@H]3C[C@H]1C[C@@](CC(N)=O)(C2)C3 | 4 nM | 87% |  |  | > 100000 nM |  |  | 47% |  | 23% |  | 0% | 57% |  | 

Other lines, results leading:

Row | IC50 [1] | remaining at 0.5 h [2] | IC50 [3] | IC50 [4] | IC50 [5] | IC50 [6] | clearance [7] | inhibition [8] | half-life [9] | inhibition [10] | bioavailability [11] | inhibition [12] | inhibition [13] | inhibition [14] | inhibition [15] | SMILES
10 | 11 nM | 3% |  |  |  |  |  |  |  |  |  |  |  |  |  | CC(C)(Oc1ccc(Cl)cc1)C(=O)N[C@H]1C2C[C@@H]3C[C@H]1C[C@@](c1ncc[nH]1)(C2)C3
11 | 205 nM | 25% | > 100000 nM | 146 nM | 50000 nM | 306 nM |  |  |  |  |  |  |  |  |  | CC(C)(Oc1ccc(Cl)cc1)C(=O)N[C@H]1C2C[C@@H]3C[C@H]1C[C@@](c1nc(C#N)c(N)o1)(C2)C3
12 | 71 nM | 30% |  |  |  |  |  |  |  |  |  |  |  |  |  | CC(C)(Oc1ccc(Cl)cc1)C(=O)N[C@H]1C2C[C@@H]3C[C@H]1C[C@@](c1ccno1)(C2)C3
13 | 53 nM | 41% |  |  |  |  |  |  |  |  |  |  |  |  |  | CC(C)(Oc1ccc(Cl)cc1)C(=O)N[C@H]1C2C[C@@H]3C[C@H]1C[C@@](c1nnc(N)[nH]1)(C2)C3
14 | 26 nM | 64% |  |  | > 100000 nM |  | 76.7 mL/min/kg | 92% | 0.4 h | 67% | 61.6% | 84% | 89% | 79% | 85% | CC(C)(Oc1ccc(Cl)cc1)C(=O)N[C@H]1C2C[C@@H]3C[C@H]1C[C@@](/C(N)=N/O)(C2)C3
15 | 101 nM |  |  |  | 100000 nM |  |  |  |  |  |  |  |  |  |  | CC(C)(Oc1ccc(Cl)cc1)C(=O)N[C@H]1C2C[C@@H]3C[C@H]1C[C@@](c1noc(=O)[nH]1)(C2)C3
